Measured values from ChEMBL document CHEMBL4152296, “Synthesis, biological evaluation and molecular modeling of novel azaspiro dihydrotriazines as influenza virus inhibitors targeting the host factor dihydrofolate reductase (DHFR)” (Eur J Med Chem, 2018).
Activity calls are given as the source filed them. The calls are words filed in the database; no cut-off is given here.

How the values were obtained:
[1] = test system: Human immunodeficiency virus; test: Antiviral activity against HIV after 2 days by luminometric method; assay type: functional, organism-based; settings: Human immunodeficiency virus 1, 48 h
Hepatitis C virus = test: Antiviral activity against Hepatitis C virus after 2 days by luminometric method; assay type: functional, organism-based, Hepacivirus hominis; settings: 48 h
Dengue virus = test: Antiviral activity against DENV after 2 days by luminometric method; assay type: functional, organism-based; settings: 48 h
West Nile virus = test: Antiviral activity against West Nile virus after 2 days by luminometric method; assay type: functional, organism-based; settings: 48 h
[2] = Selectivity index, ratio of CC50 for human Lunet cells to EC50 for HIV; assay type: toxicity; settings: read-out: Ratio CC50/EC50
[3] = Selectivity index, ratio of CC50 for human Lunet cells to EC50 for Hepatitis C virus; assay type: toxicity; settings: read-out: Ratio CC50/EC50
[4] = Selectivity index, ratio of CC50 for human Lunet cells to EC50 for DENV; assay type: toxicity; settings: read-out: Ratio CC50/EC50
[5] = Selectivity index, ratio of CC50 for human Lunet cells to EC50 for West Nile virus; assay type: toxicity; settings: read-out: Ratio CC50/EC50
Influenza A virus = test: Antiviral activity against Influenza A virus (A/Puerto Rico/8/34(H1N1)) infected in MDCK cells assessed as protection against virus-induced reduction in cell viability after 3 to 6 days by MTS assay; assay type: functional, organism-based; settings: A/Puerto Rico/8/1934(H1N1)
Procedure, shortened: (§1)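 MDCK cells seeded at 9000/well and infected one day later (semiconfluent) with 100 CCID50 virus. Medium was FCS-free Ultra MDCK with 2 μg/mL TPCK-trypsin. Serial five-fold compound dilutions (top 100 μM) were added with the virus, followed by 3–6 days at 35 °C. MTS read-out gave % protection versus virus and mock controls. EC50 was interpolated from semi-log curves; mean of two or three experiments.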

Influenza B virus [6] = test: Antiviral activity against Influenza B virus B/Ned/537/05 infected in MDCK cells assessed as protection against virus-induced reduction in cell viability after 3 to 6 days by MTS assay; assay type: functional, organism-based; settings: B/Ned/537/05, MDCK; procedure, shortened: as §1
[7] = Cytotoxicity against MDCK cells assessed as alterations in normal cell morphology measured after 3 to 6 days by microscopic analysis; assay type: cell-based, Canis lupus familiaris; settings: dog
Procedure, shortened: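 Uninfected MDCK cultures in FCS-free Ultra MDCK medium with trypsin received five-fold compound dilutions (up to […]) for 3–6 days at 35 °C. Microscopy scored morphology, and MCC was taken as the lowest concentration causing minimal rounding, shrinking or lysis.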

MDCK = test: Cytotoxicity against MDCK cells assessed as reduction in cell viability measured after 3 to 6 days by MTS assay; assay type: cell-based, Canis lupus familiaris; settings: dog
Procedure, shortened: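 Mock-infected MDCK plates were run in parallel (FCS-free Ultra MDCK medium with TPCK-trypsin) with serial five-fold dilutions up to […], 35 °C for 3–6 days. CC50 was interpolated from semi-log dose-response curves; mean of two or three experiments.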

[8] = test system: Respiratory syncytial virus; test: Antiviral activity against Respiratory syncytial virus Long infected in human HeLa cells assessed as inhibition of virus-induced cytopathic effect after 3 to 6 days by MTS based microscopy; assay type: functional, organism-based
[9] = Cytotoxicity against human HeLa cells assessed as alterations in normal cell morphology measured after 3 to 6 days by microscopic analysis; assay type: cell-based
Procedure, shortened: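 Mock-infected HeLa cultures in 2% FCS medium received serial five-fold dilutions […] for 3–6 days at 37 °C. MCC was the lowest concentration giving microscopically visible minimal change in cell morphology (rounding, shrinking, lysis).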

Vero = test: Cytotoxicity against African green monkey Vero cells assessed as reduction in cell viability measured after 3 to 6 days by MTS assay; assay type: cell-based; settings: chlorocebus sabaeus
[10] = Selectivity index, ratio of CC50 for MDCK cells to EC50 for Influenza B virus B/Ned/537/05 infected in MDCK cells; assay type: toxicity, cell-based; settings: dog, read-out: Ratio CC50/EC50
Procedure, shortened: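 Selectivity index for influenza B in MDCK was calculated as MTS-based CC50 divided by MTS-based EC50, both measured in parallel in the same assay.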

[11] = Selectivity index, ratio of MCC for human HeLa cells to EC50 for Respiratory syncytial virus Long infected in human HeLa cells; assay type: toxicity, cell-based; settings: read-out: Selectivity Index
Procedure, shortened: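 Selectivity index for RSV Long in HeLa was calculated as microscopic MCC divided by CPE-based microscopic EC50 from parallel infected and mock-infected cultures.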

[12] = test system: Respiratory syncytial virus; test: Potency index, ratio of ribavirin EC50 to compound EC50 for Respiratory syncytial virus Long infected in human HeLa cells; assay type: functional
Human alphaherpesvirus 1 = test: Antiviral activity against Herpes simplex virus type 1 infected in human HEL299 cells assessed as inhibition of virus-induced cytopathic effect after 3 to 6 days by MTS assay; assay type: functional, organism-based
Human alphaherpesvirus 2 = test: Antiviral activity against Herpes simplex virus type 2 infected in human HEL299 cells assessed as inhibition of virus-induced cytopathic effect after 3 to 6 days by MTS assay; assay type: functional, organism-based
Vaccinia virus = test: Antiviral activity against Vaccinia virus infected in human HEL299 cells assessed as inhibition of virus-induced cytopathic effect after 3 to 6 days by MTS assay; assay type: functional, organism-based; settings: Orthopoxvirus vaccinia
Human adenovirus 2 = test: Antiviral activity against Human adenovirus type 2 infected in human HEL299 cells assessed as inhibition of virus-induced cytopathic effect after 3 to 6 days by MTS assay; assay type: functional, organism-based
[13] = test system: Human immunodeficiency virus; test: Antiviral activity against HIV; assay type: functional, organism-based
Human coronavirus 229E = test: Antiviral activity against Human coronavirus 229E infected in human HEL299 cells assessed as inhibition of virus-induced cytopathic effect after 3 to 6 days by MTS assay; assay type: functional, organism-based
Human respirovirus 3 = test: Antiviral activity against Parainfluenza virus 3 infected in African green monkey Vero cells assessed as inhibition of virus-induced cytopathic effect after 3 to 6 days by MTS assay; assay type: functional, organism-based
[14] = test system: Vesicular stomatitis virus; test: Antiviral activity against Vesicular stomatitis virus infected in human HEL299 cells assessed as inhibition of virus-induced cytopathic effect after 3 to 6 days by MTS assay; assay type: functional, organism-based
Sindbis virus = test: Antiviral activity against Sindbis virus infected in African green monkey Vero cells assessed as inhibition of virus-induced cytopathic effect after 3 to 6 days by MTS assay; assay type: functional, organism-based
Yellow fever virus = test: Antiviral activity against Yellow fever virus infected in African green monkey Vero cells assessed as inhibition of virus-induced cytopathic effect after 3 to 6 days by MTS assay; assay type: functional, organism-based
Punta Toro virus = test: Antiviral activity against Punta Toro virus infected in African green monkey Vero cells assessed as inhibition of virus-induced cytopathic effect after 3 to 6 days by MTS assay; assay type: functional, organism-based
Coxsackievirus B4 = test: Antiviral activity against Coxsackie B4 virus infected in human HeLa cells assessed as inhibition of virus-induced cytopathic effect after 3 to 6 days by MTS assay; assay type: functional, organism-based
[15] = test system: Mammalian orthoreovirus 1; test: Antiviral activity against Reovirus-1 infected in African green monkey Vero cells assessed as inhibition of virus-induced cytopathic effect after 3 to 6 days by MTS assay; assay type: functional, organism-based
Dihydrofolate reductase = target: T1, Dihydrofolate reductase (Homo sapiens, UniProt P00374); test: Binding affinity to human recombinant DHFR using dihydrofolate as substrate after 180 secs by spectrophotometric method
T1 sequence (P00374 whole entry): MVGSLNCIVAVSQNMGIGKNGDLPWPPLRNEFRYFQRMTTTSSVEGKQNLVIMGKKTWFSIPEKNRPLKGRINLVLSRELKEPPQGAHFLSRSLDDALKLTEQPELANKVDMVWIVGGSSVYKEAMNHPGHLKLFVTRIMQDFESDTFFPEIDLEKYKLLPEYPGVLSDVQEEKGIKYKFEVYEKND
Procedure, shortened: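 Recombinant human DHFR (0.42 μM) in TES buffer with inhibitor, 60 μM DHF, and 120 μM NADPH added last to start the reaction. Absorbance at 340 nm was followed for 180 s. Six concentrations (1–32 μM) were run in duplicate. IC50 came from Dixon plots assuming competitive inhibition. Ki = IC50/(1+[S]/Km), with DHF Km 5 μM.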

Influenza B virus [16] = test: Potency index, ratio of ribavirin EC50 to compound EC50 for Influenza B virus B/Ned/537/05 infected in MDCK cells; assay type: functional

Cc1cn(-c2ccc(NC(=O)Nc3ccccc3C)cc2)nn1
EC50 [1]: 970 to 16500 nM | EC50 (Hepatitis C virus): 970 to 16500 nM | EC50 (Dengue virus): 970 to 16500 nM | EC50 (West Nile virus): 970 to 16500 nM | selectivity ratio [2]: 162 | selectivity ratio [3]: 162 | selectivity ratio [4]: 162 | selectivity ratio [5]: 162

NC1=NC2(CCN(C(=O)Nc3ccc(F)cc3)CC2)N(c2cccc(Cl)c2)C(N)=N1
EC50 (Influenza A virus): > 100000 nM | EC50 (Influenza B virus [6]): 190 nM | MCC [7]: ≥ 160 nM | CC50 (MDCK): 51000 nM | EC50 [8]: 1800 nM | MCC [9]: ≥ 100 µM | Activity (Vero): Non-Toxic | selectivity ratio [10]: 268 | selectivity ratio [11]: 56 | Ratio EC50 [12]: 3 | Activity (Human alphaherpesvirus 1): inactive | Activity (Human alphaherpesvirus 2): inactive | Activity (Vaccinia virus): inactive | Activity (Human adenovirus 2): inactive | Activity [13]: inactive | Activity (Human coronavirus 229E): inactive | Activity (Human respirovirus 3): inactive | Activity [14]: inactive | Activity (Sindbis virus): inactive | Activity (Yellow fever virus): inactive | Activity (Punta Toro virus): inactive | Activity (Coxsackievirus B4): inactive | Activity [15]: inactive | Ki (Dihydrofolate reductase): 530 nM

CCS(=O)(=O)N1CCC2(CC1)N=C(N)N=C(N)N2CCOC
EC50 (Influenza A virus): > 100000 nM | EC50 (Influenza B virus [6]): 3000 nM | MCC [7]: > 100000 nM | CC50 (MDCK): > 100000 nM | EC50 [8]: > 100000 nM | MCC [9]: > 100 µM | Activity (Vero): Non-Toxic | Activity (Human alphaherpesvirus 1): inactive | Activity (Human alphaherpesvirus 2): inactive | Activity (Vaccinia virus): inactive | Activity (Human adenovirus 2): inactive | Activity [13]: inactive | Activity (Human coronavirus 229E): inactive | Activity (Human respirovirus 3): inactive | Activity [14]: inactive | Activity (Sindbis virus): inactive | Activity (Yellow fever virus): inactive | Activity (Punta Toro virus): inactive | Activity (Coxsackievirus B4): inactive | Activity [15]: inactive | Ki (Dihydrofolate reductase): 1400 nM

Cc1ccc(C(=O)N2CCC3(CC2)N=C(N)N=C(N)N3c2cccc(Cl)c2)cc1
EC50 (Influenza A virus): > 100000 nM | EC50 (Influenza B virus [6]): 290 nM | MCC [7]: ≥ 800 nM | CC50 (MDCK): 18000 nM | EC50 [8]: 400 nM | MCC [9]: ≥ 100 µM | Activity (Vero): Non-Toxic | selectivity ratio [10]: 62 | Ratio EC50 (Influenza B virus [16]): 11 | selectivity ratio [11]: 250 | Ratio EC50 [12]: 15 | Activity (Human alphaherpesvirus 1): inactive | Activity (Human alphaherpesvirus 2): inactive | Activity (Vaccinia virus): inactive | Activity (Human adenovirus 2): inactive | Activity [13]: inactive | Activity (Human coronavirus 229E): inactive | Activity (Human respirovirus 3): inactive | Activity [14]: inactive | Activity (Sindbis virus): inactive | Activity (Yellow fever virus): inactive | Activity (Punta Toro virus): inactive | Activity (Coxsackievirus B4): inactive | Activity [15]: inactive | Ki (Dihydrofolate reductase): 640 nM
